Assay outcomes: PubChem BioAssay, several laboratories
TRPML3 ag: agonists of human TRPML3 channel | Q8TDD5 | activation, % at 3 µM | 220,000 tested, 0.29% active | HEK293 TRPML3-YFP, Fluo-8 calcium fluorescence; 100% = the carbachol control signal;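 active = activation above its plate's cutoff, the mean activation of the plate's test wells plus 3 SD, cut at about 12% in these data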;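 note: 0% = DMSO only wells and 100% = carbachol wells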
Target sequence (Q8TDD5 whole entry, looked up): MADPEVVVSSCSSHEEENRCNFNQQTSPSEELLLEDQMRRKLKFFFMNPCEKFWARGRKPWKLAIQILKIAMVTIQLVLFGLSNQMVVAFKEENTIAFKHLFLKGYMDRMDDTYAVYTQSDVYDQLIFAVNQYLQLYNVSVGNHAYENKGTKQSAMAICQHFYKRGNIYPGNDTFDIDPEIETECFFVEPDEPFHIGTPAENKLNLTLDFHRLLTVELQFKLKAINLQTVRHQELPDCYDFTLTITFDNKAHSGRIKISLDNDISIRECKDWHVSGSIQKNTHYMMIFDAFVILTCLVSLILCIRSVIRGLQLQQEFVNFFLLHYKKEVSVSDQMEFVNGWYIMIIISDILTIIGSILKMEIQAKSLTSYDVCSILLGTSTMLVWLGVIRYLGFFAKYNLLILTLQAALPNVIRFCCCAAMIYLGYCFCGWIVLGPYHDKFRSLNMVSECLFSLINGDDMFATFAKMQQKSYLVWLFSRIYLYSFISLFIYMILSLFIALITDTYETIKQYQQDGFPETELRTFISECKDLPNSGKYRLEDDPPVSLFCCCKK
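Test system – HEK293 line with stable expression of human TRPML3-YFP channel · Control set – carbachol 87 µM final as high control (100%), DMSO as low control (0%) · Signal – Fluo-8 calcium dye fluorescence, ex 470-495, em 515-575 nm · Incubation – 1-h 37 °C dye load, 5-s basal, 120-s post-compound reads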
GPR7 antagonist: human neuropeptides B/W receptor 1 antagonism. P48145. GPR7-expressing cells, fluorescence antagonist assay. inhibition, % at 4.4 µM. 290,000 tested, 1.1% active. AID 1861; in the data active = inhibition above about 16%, passing the limit was not always enough;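 note: cells stimulated with the agonist NPW; 0% = agonist with vehicle and 100% = vehicle without agonist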
TAAR1 antagonist: antagonists of human TAAR1 | Q96RJ0 | CHO RD-HGA16 TAAR1, Fluo-8 calcium fluorescence, antagonist | inhibition, % at 3 µM | 360,000 tested, 1.5% active | AID 624466;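 active = inhibition above a per-plate cutoff, the mean inhibition of test compounds on that plate plus 3 SD, cut at about 49% in these data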;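 note: 0% = DMSO plus EC80 beta-PEA response and 100% = DMSO alone without agonist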
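Material: RD-HGA16 CHO cells with stable hTAAR1 and Gα16; Dosing: single nominal final test compound concentration of 3 µM; Schedule: seeding 17-24 h prior, 75-min 37 °C, 30-min RT dye loading; Detection: kinetic Fluo-8 calcium fluorescence measurement; Measure: % inhibition from peak post-agonist over basal fluorescence ratio; Benchmarks: vehicle and agonist controls.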
LANA-H2A inh: blocks KSHV LANA binding to histone H2A/H2B; Q9QR71; cell-free LANA-H2A/H2B peptide, fluorescence polarization; inhibition, % (concentration not given with the values); 320,000 tested, 0.6% active; AID 2629; in the data active = inhibition mostly above about 10%, no sharp cut-off; inactive = mostly below about 6.7%
zfTRPN1 agonist: zebrafish TRPN1 (NompC) channel agonism; HEK293 zebrafish TRPN1-YFP, Fluo-8 calcium fluorescence; 100% = response to 87 µM carbachol; activation, % at 3 µM; 220,000 tested, 0.18% active;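 active = activation above its plate's cutoff, the mean activation of test wells on that plate plus 3 SD, cut at about 19% in these data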;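 note: 0% = DMSO alone and 100% = 87 µM carbachol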
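Assay system: Zebrafish TRPN1-YFP in HEK293 cells | Incubation: Dye loading 1 h at 37 °C, then 30 min room temperature | Measured by: Kinetic Fluo-8 fluorescence, ex 470-495, em 515-575 nm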
TAAR1 agonist: agonists of human TAAR1 | Q96RJ0 | CHO RD-HGA16 TAAR1, Fluo-8 calcium fluorescence; vehicle wells 0%, saturating PEA agonist 100% | activation, % at 3 µM | 360,000 tested, 0.99% active;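 active = activation above the mean activation of all test compounds in the run plus 3 SD, cut at about 38% in these data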
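Assay system: CHO-derived RD-HGA16 cells with stable Gα16 and human TAAR1; timing: 17-24 h seeding, 75 min 37 °C dye, 30 min RT; read-out: % activation from peak over basal fluorescence ratio, DMSO-to-PEA scaled; measured by: kinetic Fluo-8 calcium fluorescence; benchmarks: low control DMSO, high control PEA (EC100); doses: 3 µM single concentration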
An asterisk follows results filed as active; · = not tested or not shown. An excerpt weighted towards active compounds, which were near 3.4% of everything screened.

SMILES | TRPML3 ag | GPR7 antagonist | TAAR1 antagonist | LANA-H2A inh | zfTRPN1 agonist | TAAR1 agonist
CC[C@H](C)Cc1cn([C@@H](CCCCNC(=O)OC(C)(C)C)C(=O)NCCCCCCCCCCC(=O)N2CCN(C(=O)OC(C)(C)C)CC2)nn1 | · | · | 62.8* | -5.5 | · | 14.2
CCN(CC(=O)Nc1c(F)cccc1F)C(=O)CCCc1nc2ccccc2c(=O)[nH]1 | · | · | -6.9 | 9.7* | · | 1.8
CC(C)Cn1c(N)c(C(=O)COC(=O)CCNS(=O)(=O)c2ccccc2)c(=O)n(C)c1=O | · | · | 50.5* | -4.4 | · | 11.3
C=CCN(CC=C)C[C@@H]1CSCCS(=O)(=O)N1 | · | · | 4.0 | · | · | 1.9
Cc1ccccc1C(=O)Nc1ccc2c(C#N)c3nc4ccccc4nc3n2c1 | 2.3 | -0.8 | 29.9 | 27.8* | 4.2 | 15.1
COc1ccccc1NNC(=O)C(O)(c1ccccc1)c1ccccc1 | 0.1 | -7.3 | -17.7 | 2.5 | -1.2 | 7.5
COc1ccc(NS(=O)(=O)c2ccc(NC(=O)c3ccc(CN4CCOCC4)cc3)cc2)cc1 | 5.5 | 23.8* | 36.1 | -6.8 | 12.2 | 18.0
CCN(CC)C(=O)c1cccc(-c2csc(C(O)c3cccc(Cl)c3)n2)c1 (stereo not given) | · | · | 57.0* | · | · | 2.6
CCN(Cc1ccc2c(c1)OCCO2)C(=O)CSc1nc(C)nc2sc(C)c(C)c12 | · | · | 59.5* | 6.7 | · | 4.3
CCN(CC)S(=O)(=O)c1ccc(Cl)c(NC(=O)COc2ccc3c(C)cc(=O)oc3c2)c1 | -0.4 | -9.4 | -17.2 | 0.7 | -0.3 | 4.4
CC1(C(=O)NCc2ccc(C(F)(F)F)cc2)CCN1Cc1ccccc1OC(F)F (stereo not given) | · | · | 55.6* | · | · | 9.5
Cc1ccccc1OCCC(=O)OCC(=O)c1c(N)n(CC(C)C)c(=O)n(C)c1=O | · | 4.6 | 29.4 | -0.1 | · | 9.4
CCCC(C(=O)Nc1ccc(C)c(S(=O)(=O)N2CCOCC2)c1)c1ccccc1 (stereo not given) | · | · | -56.1 | 2.4 | · | 0.4
O=C(N[C@@H](Cc1cccnc1)C(=O)N1CCC[C@H]1C(=O)NC1CCCC1)C1CC1 | · | · | 3.2 | · | · | 3.2
Cc1ccc(-c2nn(-c3ccccc3)cc2C(=O)Nc2ccc(C(=O)O)cc2)cc1 | -0.1 | -17.3 | 28.9 | 2.4 | -0.7 | 4.1
O=C1N/C(=C/c2ccc(N3CCCC3)cc2)C(=O)N1c1ccccc1 | 0.1 | 3.7 | -6.2 | 6.1 | -0.4 | 0.2
COC(=O)c1cc(NC(=O)CC2C(=O)NCCN2C(=O)c2ccccc2)cc(C(=O)OC)c1 (stereo not given) | 0.3 | -3.0 | 0.6 | -3.0 | -0.2 | 2.5
Cc1nn(-c2ccccc2)c(C)c1NC(=O)COC(=O)c1ccccc1 | · | · | 11.7 | 4.5 | · | 5.5
O=C(NCc1ccccc1)c1cc(C2COCCN2C(=O)CCc2ccccc2)on1 (stereo not given) | · | · | -8.8 | · | · | 1.8
COC(=O)[C@]12CCCCC=C1N(Cc1ccc(Cl)cc1Cl)C(=O)[C@H](CC(=O)N1CCOCC1)C2 | · | · | -6.1 | · | · | 6.9
CCC(C)(C)NC(=O)c1ccc2c(c1)N(CC(=O)OC)C(=O)C(C)(C)O2 | -0.4 | -9.1 | -13.0 | 18.0* | -0.9 | 4.9
Cc1cc(C)c2nc(C(F)(F)F)nc(NCCCN3CCCC3=O)c2c1 | 0.5 | 5.6 | -5.3 | 19.3* | 0.3 | 5.8
COc1ccc(CCNC(=O)C2CCC(C(C)(C)C)CC2)cc1OC (stereo not given) | · | -12.6 | -7.5 | 57.8* | · | 0.8
C[C@H](NC(N)=O)C(=O)Nc1ccc(OCc2ccccc2)cc1 | -0.8 | -3.3 | -0.3 | 12.3* | -0.2 | 2.4
CC(=O)c1ccc(NC(=O)N2C3CCC2CC(O)(c2cccnc2)C3)cc1 (stereo not given) | 1.7 | -5.5 | 1.1 | 124.2* | 0.9 | 0.9
SMILES | TRPML3 ag | GPR7 antagonist | TAAR1 antagonist | LANA-H2A inh | zfTRPN1 agonist | TAAR1 agonist
O=C1c2ccccc2C(O)(c2ccccc2)N1c1ccc([N+](=O)[O-])cc1Cl (stereo not given) | · | · | 1.5 | · | · | -1.0
O=C(COc1ccc2ccccc2c1)Nc1ccc2c3c(cccc13)CC2 | 0.7 | -5.1 | 23.5 | -3.0 | -0.3 | 5.3
C=CCN=C1S/C(=C\c2ccc(N(C)C)cc2)C(=O)N1CC=C | 1.1 | 1.9 | -33.8 | 15.5* | 0.5 | 8.6
CC(=O)Nc1ccc(N(C(=O)c2ccco2)C(C(=O)NC2CCCCC2)c2ccccc2)cc1 (stereo not given) | · | -13.4 | -5.8 | 10.0* | · | 7.3
C#CCNC(=O)C[C@H]1C[C@@]2(C(=O)OC)C(=C[C@H](C(C)C)O[C@@H]2C2CC2)N(Cc2ccccc2)C1=O | · | · | -13.6 | · | · | -0.2
O=C(NCC1(N2CCCCC2)CCCCC1)c1cccc(S(=O)(=O)Nc2ccc(F)cc2)c1 | · | · | 6.3 | 23.2* | · | 2.1
C=CCn1c2ccccc2c2nnc(SCCCn3c(=O)[nH]c4ccccc43)nc21 | -1.7 | -13.6 | 56.0* | · | -1.0 | 9.8
Cc1ccc(S(=O)(=O)N2CCN(Cc3cccc(F)c3)CC2)cc1 | · | · | -3.5 | -1.7 | · | 5.7
COC(=O)C1=C(C)N(Cc2ccccc2C(F)(F)F)C(=NCc2ccc(OC)cc2)NC1c1ccccc1C(F)(F)F (stereo not given) | · | · | -18.3 | · | · | -0.8
COCCN(Cc1ccc(C)cc1)C(=O)[C@H]1O[C@@H](n2cnc3c(N)ncnc32)[C@H](O)[C@@H]1O | · | · | -11.8 | · | · | 1.4
CC(C)c1cccc(C2=CC(=O)C[C@H](c3ccc(F)cc3)C2)c1 | · | · | 52.0* | 1.5 | · | 6.2
COC(=O)C1=C(C)N(C)C(=NCc2ccccc2C(F)(F)F)NC1c1ccc(F)cc1 (stereo not given) | · | · | -10.1 | · | · | 3.5
CC(NC(=O)Cn1ncc(Cl)c(Cl)c1=O)C12CC3CC(CC(C3)C1)C2 (stereo not given) | 0.8 | 23.4* | · | 3.8 | -0.4 | ·
FC(F)(F)c1ccccc1CN1CCCc2nc(-c3ccc(Br)cc3)ccc21 | · | · | -28.1 | · | · | -1.1
COc1ccccc1-c1cc(C(=O)NCCN2CCOCC2)no1 | 0.5 | -2.0 | -13.4 | 15.5* | 0.8 | 23.1
Cc1ccc(C(=O)Nc2ncc3c(n2)CC(c2ccco2)CC3=O)cc1 (stereo not given) | 0.2 | -1.5 | -11.3 | -2.8 | -0.6 | 1.4
Cc1ccccc1CN1[C@@H](C)[C@H](c2ccccc2)Oc2cccc(NCCc3ccccc3)c2S1(=O)=O | · | · | -2.2 | · | · | 30.6
OC(c1cccc(Cl)c1)c1nc(-c2ccccc2)cs1 (stereo not given) | · | · | -8.1 | · | · | 1.6
Cn1c2ccccc2c(=O)c2cc(C#Cc3ccc(N)cc3)ccc21 | · | 7.3 | 48.6* | 1.2 | · | 13.3
COc1ccc(OCC(=O)NNC(=O)c2cccnc2)cc1 | 0.6 | -8.8 | -7.8 | -4.2 | -0.1 | 1.2
CN1OC[C@@H]2CN(CC3CCCCC3)[C@H](c3ccc(-c4ccc(C#N)cc4)cc3)C[C@@H]21 | · | · | -36.9 | · | · | 2.5
